Assay results published in ChEMBL document CHEMBL4266041, “Hydroxybiphenylamide GroEL/ES Inhibitors Are Potent Antibacterials against Planktonic and Biofilm Forms of Staphylococcus aureus” (J Med Chem, 2018).

Assays:
E. coli GroEL/ES [1] = biological target: T1, E. coli GroEL/ES (Escherichia coli, UniProt P0A6F5); experiment: Inhibition of Escherichia coli GroEL expressed in Escherichia coli DH5alpha/Escherichia coli GroES expressed in Escherichia coli BL21 (DE3) assessed as reduction in GroEL/GroES-mediated denatured MDH refolding after 20 to 40 mins by spectrometric analysis
T1 sequence (P0A6F5 whole entry, looked up): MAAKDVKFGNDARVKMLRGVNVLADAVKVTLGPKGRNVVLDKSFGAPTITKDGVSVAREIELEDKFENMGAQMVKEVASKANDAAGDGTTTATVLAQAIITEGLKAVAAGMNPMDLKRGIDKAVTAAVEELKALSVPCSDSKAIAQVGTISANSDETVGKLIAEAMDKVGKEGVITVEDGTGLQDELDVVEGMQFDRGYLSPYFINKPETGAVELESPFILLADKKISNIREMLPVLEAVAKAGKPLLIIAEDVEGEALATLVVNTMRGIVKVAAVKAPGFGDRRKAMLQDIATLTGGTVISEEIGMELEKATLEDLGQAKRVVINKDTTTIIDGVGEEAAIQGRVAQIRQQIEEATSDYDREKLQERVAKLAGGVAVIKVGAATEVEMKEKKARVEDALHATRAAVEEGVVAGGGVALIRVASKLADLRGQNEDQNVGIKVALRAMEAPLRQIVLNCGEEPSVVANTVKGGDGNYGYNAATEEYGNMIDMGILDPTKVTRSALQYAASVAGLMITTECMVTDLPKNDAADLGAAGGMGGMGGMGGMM
Outline: (§1)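 Uses E. coli GroEL/ES with a denatured MDH or rhodanese reporter. GroEL first forms a binary complex with the denatured reporter. Refolding is started by adding ATP and GroES, then reporter enzyme activity is read. DMSO is the negative control. IC50 values from replicate curves are log-averaged after ROUT outlier screening.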

E. coli GroEL/ES [2] = biological target: T1, E. coli GroEL/ES; experiment: Inhibition of Escherichia coli GroEL expressed in Escherichia coli DH5alpha/Escherichia coli GroES expressed in Escherichia coli BL21 (DE3) assessed as reduction in GroEL/GroES-mediated denatured rhodanese refolding after 45 mins by spectrometric analysis; outline: as §1
Pseudomonas aeruginosa = experiment: Antibacterial activity against Pseudomonas aeruginosa ATCC 10145 after 24 hrs by bacterial proliferation assay; type: functional, organism-based; conditions: ATCC 10145, 24 h
Outline: (§2)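 Bacterial growth inhibition in liquid culture. The highest concentration tested was 100 µM. The mean was back-calculated from the average log value. Values above the top concentration were set 0.1 log unit higher.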

Enterococcus faecium = experiment: Antibacterial activity against Enterococcus faecium ATCC 19434 after 24 hrs by bacterial proliferation assay; type: functional, organism-based; conditions: ATCC 19434, 24 h
HSP60/HSP10 = HSP60/HSP10 (Homo sapiens, UniProt P10809); experiment: Inhibition of human N-terminal octa-His-tagged HSP60 expressed in Escherichia coli Rosetta(DE3) pLysS/human HSP10 expressed in Escherichia coli Rosetta(DE3) assessed as reduction in HSP60/HSP10-mediated denatured MDH refolding after 40 to 60 mins by spectrometric analysis
Sequence of HSP60/HSP10 (P10809 whole entry): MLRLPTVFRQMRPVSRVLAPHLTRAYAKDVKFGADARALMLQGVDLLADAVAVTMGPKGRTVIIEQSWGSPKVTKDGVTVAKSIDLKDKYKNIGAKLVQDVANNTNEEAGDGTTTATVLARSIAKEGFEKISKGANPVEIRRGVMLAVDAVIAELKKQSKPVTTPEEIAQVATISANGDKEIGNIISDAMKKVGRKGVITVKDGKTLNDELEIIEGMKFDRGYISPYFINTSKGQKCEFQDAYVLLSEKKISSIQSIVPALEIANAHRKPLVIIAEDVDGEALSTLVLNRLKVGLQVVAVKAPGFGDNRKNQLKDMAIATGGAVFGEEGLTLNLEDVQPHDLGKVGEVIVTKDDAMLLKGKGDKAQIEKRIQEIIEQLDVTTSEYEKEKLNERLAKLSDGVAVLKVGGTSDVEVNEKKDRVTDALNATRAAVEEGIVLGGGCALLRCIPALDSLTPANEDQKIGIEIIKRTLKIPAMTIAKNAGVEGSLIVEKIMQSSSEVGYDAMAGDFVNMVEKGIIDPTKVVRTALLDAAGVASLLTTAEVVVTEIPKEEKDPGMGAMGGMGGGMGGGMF
Sequence of HSP60/HSP10 (P61604 whole entry, further chain): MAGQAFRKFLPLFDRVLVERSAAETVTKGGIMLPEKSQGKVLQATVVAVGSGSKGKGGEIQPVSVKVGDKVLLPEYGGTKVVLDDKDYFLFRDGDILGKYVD
Outline: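 Human HSP60/10 refolding of denatured MDH, run the same way as the GroEL/ES-dMDH assay. A binary complex of chaperonin and denatured MDH is formed, and refolding is started with ATP and HSP10. MDH activity is the read-out. DMSO is the negative control. IC50 values from replicate curves are log-averaged after ROUT outlier screening.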

Staphylococcus aureus [3] = experiment: Antibacterial activity against methicillin-resistant Staphylococcus aureus ATCC BAA-44 after 6 to 8 hrs by bacterial proliferation assay; type: functional, organism-based; conditions: Staphylococcus aureus, ATCC BAA-44
[4] = Cytotoxicity against human THLE3 cells assessed as reduction in cell viability after 48 hrs by Alamar Blue reporter assay; conditions: 48 h
Klebsiella pneumoniae = experiment: Antibacterial activity against Klebsiella pneumoniae ATCC 13883 after 6 to 8 hrs by bacterial proliferation assay; type: functional, organism-based; outline: as §2
[5] = biological target: T2, Thiosulfate sulfurtransferase (Homo sapiens, UniProt Q16762); experiment: Inhibition of refolded rhodanese (unknown origin) preincubated with Escherichia coli GroEL/GroES for 60 mins in absence of compound followed by compound addition by spectrometric analysis
T2 sequence (Q16762 whole entry): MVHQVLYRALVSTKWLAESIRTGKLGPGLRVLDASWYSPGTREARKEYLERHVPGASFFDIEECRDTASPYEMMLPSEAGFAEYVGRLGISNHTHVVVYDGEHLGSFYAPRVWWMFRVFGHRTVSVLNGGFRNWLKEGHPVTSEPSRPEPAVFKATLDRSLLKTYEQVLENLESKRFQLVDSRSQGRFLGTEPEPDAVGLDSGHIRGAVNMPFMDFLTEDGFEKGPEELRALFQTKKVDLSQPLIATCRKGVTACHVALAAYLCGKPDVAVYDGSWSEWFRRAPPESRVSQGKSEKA

Enterobacter cloacae = experiment: Antibacterial activity against Enterobacter cloacae subsp. cloacae ATCC 13047 after 24 hrs by bacterial proliferation assay; type: functional, organism-based; conditions: subsp. cloacae ATCC 13047, 24 h; outline: as §2
HEK293 = experiment: Cytotoxicity against HEK293 cells assessed as reduction in cell viability after 48 hrs by Alamar Blue reporter assay; conditions: human, hek293, 48 h
Acinetobacter baumannii = experiment: Antibacterial activity against Acinetobacter baumannii ATCC 19606 after 24 hrs by bacterial proliferation assay; type: functional, organism-based; conditions: ATCC 19606 = CIP 70.34 = JCM 6841, 24 h; outline: as §2
[6] = Inhibition of refolded MDH (unknown origin) preincubated with Escherichia coli GroEL/GroES for 45 mins in absence of compound followed by compound addition and measured for 20 to 35 mins by spectrometric analysis
Staphylococcus aureus [7] = experiment: Antibacterial activity against Staphylococcus aureus ATCC 25923 after 6 to 8 hrs by bacterial proliferation assay; type: functional, organism-based

SMILES	IC50 (E. coli GroEL/ES [1]) [µM]	IC50 (E. coli GroEL/ES [2]) [µM]	EC50 (Pseudomonas aeruginosa) [µM]	EC50 (Enterococcus faecium) [µM]	IC50 (HSP60/HSP10) [µM]	EC50 (Staphylococcus aureus [3]) [µM]	CC50 [4] [µM]	EC50 (Klebsiella pneumoniae) [µM]	IC50 [5] [µM]	EC50 (Enterobacter cloacae) [µM]	CC50 (HEK293) [µM]	EC50 (Acinetobacter baumannii) [µM]	IC50 [6] [µM]	EC50 (Staphylococcus aureus [7]) [µM]
O=C(Nc1ccc(Sc2nc3ccccc3s2)c(Cl)c1)c1cccc(Br)c1	> 100	> 100	> 100	> 100	> 100	> 100	88	> 100	> 100	> 100	> 100	> 100	> 63	> 100
O=C(Nc1ccc(Sc2nc3ccccc3s2)c(Cl)c1)c1cc(Br)ccc1O	37	11	> 100	15	> 100	0.17	14	> 100	> 100	> 100	45	> 100	> 63	0.12
O=C(Nc1ccc(Sc2nc3ccccc3s2)cc1)c1cc(Br)cc(Br)c1	> 100	> 100	> 100	> 100	> 100	> 100	> 100	> 100	> 100	> 100	> 100	> 100	> 63	> 100
COc1ccccc1C(=O)Nc1ccccc1	> 100	> 100	> 100	> 100	> 100	> 100	> 100	> 100	> 100	> 100	> 100	> 100	> 63	> 100
COc1c(Br)cc(Br)cc1C(=O)Nc1ccc(Sc2nc3ccccc3s2)cc1	> 100	> 100	> 100	> 100	> 100	> 100	> 100	> 100	> 100	> 100	> 100	> 100	> 63	> 100
COc1c(Br)cc(Br)cc1C(=O)Nc1ccc(Sc2nc3ccccc3s2)c(Cl)c1	> 100	> 100	> 100	> 100	> 100	> 100	> 100	> 100	> 100	> 100	> 100	> 100	> 63	> 100
O=C(Nc1cccc(Cl)c1)c1cc(Br)cc(Br)c1	> 100	> 100	> 100	> 100	> 100	12	45	> 100	> 100	> 100	53	> 100	> 63	14
Cc1cc(C(C#N)c2ccc(Cl)cc2)c(Cl)cc1NC(=O)c1cc(I)cc(I)c1O (stereo not drawn) [CLOSANTEL]	2.2	1.5	> 100	1.2	2.5	0.47	52	> 100	> 100	> 100	75	> 100	6.1	0.47
COc1c(Br)cccc1C(=O)Nc1ccc(Sc2nc3ccccc3s2)c(Cl)c1	> 100	> 100	> 100	> 100	> 100	> 100	> 100	> 100	> 100	> 100	> 100	> 100	> 63	> 100
COc1ccc(Br)cc1C(=O)Nc1ccccc1	> 100	> 100	> 100	> 100	> 100	> 100	> 100	> 100	> 100	> 100	> 100	> 100	> 63	> 100
CC1(C)S[C@@H]2[C@H](NC(=O)[C@H](N)c3ccccc3)C(=O)N2[C@H]1C(=O)O [AMPICILLIN]	> 100	> 100	> 100	6.9	> 100	> 100	> 100	> 100	> 100	> 100	> 100	> 100	> 63	0.19
COc1ccccc1C(=O)Nc1ccc(Sc2nc3ccccc3s2)cc1	> 100	> 100	> 100	> 100	> 100	> 100	> 100	> 100	> 100	> 100	> 100	> 100	> 63	> 100
